target: T1, Plasminogen activator inhibitor 1 (Homo sapiens, UniProt P05121); assay: Inhibitory activity against plasminogen activator inhibitor-1

Row | IC50 [µM] | Structure (SMILES)
1 | 14.9 | O=c1[nH]c(=O)n(C/C=C/c2ccc(OCc3cc(C(F)(F)F)cc(C(F)(F)F)c3)cc2)o1
2 | 5.8 | CC(/C=C/c1ccc(OCc2cccc(C(F)(F)F)c2)cc1)n1oc(=O)[nH]c1=O (centres undefined)
3 | 6.1 | CC(/C=C/c1ccc(OCc2ccc(Cl)c(Cl)c2)cc1)n1oc(=O)[nH]c1=O (centres undefined)
4 | 2.2 | CCCCC(CCn1oc(=O)[nH]c1=O)c1cccc(Oc2cccc(C)c2)c1 (centres undefined)
5 | 0.39 | O=c1[nH]c(=O)n(C(CCc2ccc(OCc3cc(C(F)(F)F)cc(C(F)(F)F)c3)cc2)c2ccccc2)o1 (centres undefined)
6 | 1.9 | CCCC/C(=C\Cn1oc(=O)[nH]c1=O)c1cccc(Oc2cc(Cl)cc(Cl)c2)c1
7 | 0.68 | O=c1[nH]c(=O)n(C(CCc2ccc(OCc3cccc(Cl)c3)cc2)c2ccccc2)o1 (centres undefined)
8 | 9 | CC/C(=C\Cn1oc(=O)[nH]c1=O)c1ccc(OCc2cc(C(F)(F)F)cc(C(F)(F)F)c2)cc1

target: T1, Plasminogen activator inhibitor 1; assay: In vitro concentration required for inhibition of tissue type plasminogen activator by plasminogen activator inhibitor-1 at concentration 25 um
Method in brief: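 Recombinant human PAI-1 (140 nM) preincubated 1 h at room temperature with compound (1-100 µM final, ≤0.2% DMSO) in pH 6.6 buffer. Recombinant human tPA (70 nM; PAI-1:tPA 2:1) then added for 30 min, followed by the chromogenic tPA substrate Spectrozyme-tPA, with A405 read at 0 and 60 min.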
Target sequence in this assay (P05121 whole entry): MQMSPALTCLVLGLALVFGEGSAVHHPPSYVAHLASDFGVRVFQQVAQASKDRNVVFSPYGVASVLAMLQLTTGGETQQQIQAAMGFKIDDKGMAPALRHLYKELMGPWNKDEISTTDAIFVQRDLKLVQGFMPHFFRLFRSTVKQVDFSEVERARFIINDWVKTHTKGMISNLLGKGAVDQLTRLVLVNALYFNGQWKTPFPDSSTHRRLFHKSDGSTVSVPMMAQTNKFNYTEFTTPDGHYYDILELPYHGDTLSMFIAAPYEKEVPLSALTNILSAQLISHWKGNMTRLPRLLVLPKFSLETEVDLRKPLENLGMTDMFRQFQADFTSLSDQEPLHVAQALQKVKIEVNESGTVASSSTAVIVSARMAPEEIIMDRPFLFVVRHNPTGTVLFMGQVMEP

Row | Structure (SMILES) | IC50 [µM]
9 | O=c1[nH]c(=O)n(C/C=C/c2cc(OCc3ccc(C(F)(F)F)cc3)cc(OCc3ccc(C(F)(F)F)cc3)c2)o1 | 2.5
10 | O=c1[nH]c(=O)n(C/C=C/c2cc(OCc3ccc(Cl)cc3)cc(OCc3ccc(Cl)cc3)c2)o1 | 2.1
11 | COc1cc(/C=C/Cn2oc(=O)[nH]c2=O)ccc1OCc1ccc(Cl)c(Cl)c1 | 3.22
12 | C/C(=C\Cn1oc(=O)[nH]c1=O)c1cccc(OCc2ccccn2)c1 | 24
13 | C/C(=C\Cn1oc(=O)[nH]c1=O)c1cccc(OCc2cc(C(F)(F)F)cc(C(F)(F)F)c2)c1 | 9.4
14 | C/C(=C\Cn1oc(=O)[nH]c1=O)c1cccc(COc2cc(C(F)(F)F)cc(C(F)(F)F)c2)c1 | 5.29
15 | O=c1[nH]c(=O)n(C/C=C/c2cc(OCc3ccc(Cl)c(Cl)c3)ccc2Cl)o1 | 3.8
16 | C/C(=C/Cn1oc(=O)[nH]c1=O)c1cccc(COc2cc(C(F)(F)F)cc(C(F)(F)F)c2)c1 | 7.2
17 | C/C(=C\Cn1oc(=O)[nH]c1=O)c1cccc(OCc2ccccc2-c2ccccc2)c1 | 2.3

target: T1, Plasminogen activator inhibitor 1; assay: In vitro inhibition of plasminogen activator inhibitor-1 at concentration 25 um
Target sequence in this assay (P05121 whole entry, looked up): as the sequence (P05121 whole entry) above

Row | inhibition [%] | Structure (SMILES)
18 | 37 | C/C(=C\Cn1oc(=O)[nH]c1=O)c1cccc(OCc2cccc(C)c2)c1
19 | 24 | C/C(=C\Cn1oc(=O)[nH]c1=O)c1cccc(OCc2ccccc2)c1

Reference: ChEMBL document CHEMBL1147467, “Design and synthesis of oxadiazolidinediones as inhibitors of plasminogen activator inhibitor-1” (Bioorg Med Chem Lett, 2004)
